From ChEMBL document CHEMBL4138139, “Discovery of VU6005649, a CNS Penetrant mGlu7/8 Receptor PAM Derived from a Series of Pyrazolo[1,5-a]pyrimidines” (ACS Med Chem Lett, 2017) come the findings set out here.

Series [1] can be described thus: Brain to plasma partition coefficient, Kp of the compound in Sprague-Dawley rat at 0.2 to […], iv administered as cassette dose measured at […] post dose by LC-MS/MS analysis. It is filed as ADME, organism-based. The following applies: brain and plasma.
For series [2], the target named is Metabotropic glutamate receptor 1 (Rattus norvegicus, UniProt P23385). Nature of the series: Negative allosteric modulation of rat mGlu1 receptor expressed in HEK cells assessed as decrease in glutamate-induced thallium flux incubated for 142 secs followed by glutamate addition measured after 120 secs by Fluo4-AM dye based fluorescence assay. The format is functional, cell-based.
Sequence of Metabotropic glutamate receptor 1 (P23385 whole entry): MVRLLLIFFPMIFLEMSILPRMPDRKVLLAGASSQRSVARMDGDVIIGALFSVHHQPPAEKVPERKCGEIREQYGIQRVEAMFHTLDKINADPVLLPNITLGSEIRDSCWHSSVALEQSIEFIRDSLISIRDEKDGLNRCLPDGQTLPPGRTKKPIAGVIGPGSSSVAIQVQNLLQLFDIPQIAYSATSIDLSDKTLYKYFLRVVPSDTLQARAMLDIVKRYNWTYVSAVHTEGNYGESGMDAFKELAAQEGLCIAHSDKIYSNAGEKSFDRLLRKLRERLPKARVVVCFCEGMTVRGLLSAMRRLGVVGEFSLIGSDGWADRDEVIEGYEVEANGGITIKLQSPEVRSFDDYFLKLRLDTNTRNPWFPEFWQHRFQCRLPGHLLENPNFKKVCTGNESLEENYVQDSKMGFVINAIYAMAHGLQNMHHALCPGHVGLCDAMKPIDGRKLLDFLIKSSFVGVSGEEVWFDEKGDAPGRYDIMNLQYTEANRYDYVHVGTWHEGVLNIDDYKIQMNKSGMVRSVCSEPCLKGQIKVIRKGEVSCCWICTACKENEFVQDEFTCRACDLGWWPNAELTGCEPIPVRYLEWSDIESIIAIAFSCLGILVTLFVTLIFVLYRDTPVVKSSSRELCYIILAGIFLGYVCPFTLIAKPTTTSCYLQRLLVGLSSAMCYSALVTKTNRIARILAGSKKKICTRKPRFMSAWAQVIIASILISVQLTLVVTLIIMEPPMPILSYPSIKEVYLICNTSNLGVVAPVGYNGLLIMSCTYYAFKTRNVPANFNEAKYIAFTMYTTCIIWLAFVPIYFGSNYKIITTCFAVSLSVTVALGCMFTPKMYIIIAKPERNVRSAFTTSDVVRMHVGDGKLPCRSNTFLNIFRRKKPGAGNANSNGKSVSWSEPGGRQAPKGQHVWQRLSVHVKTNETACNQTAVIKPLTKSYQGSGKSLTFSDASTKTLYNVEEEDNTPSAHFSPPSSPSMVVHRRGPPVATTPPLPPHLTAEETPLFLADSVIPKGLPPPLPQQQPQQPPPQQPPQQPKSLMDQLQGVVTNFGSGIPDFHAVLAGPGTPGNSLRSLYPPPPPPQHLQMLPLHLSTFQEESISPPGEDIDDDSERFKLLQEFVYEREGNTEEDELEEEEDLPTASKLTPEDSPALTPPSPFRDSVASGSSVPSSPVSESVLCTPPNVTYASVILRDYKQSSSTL

The subject of series [3] is Rattus norvegicus. The series is described as follows: Antipsychotic activity in rat assessed as inhibition of amphetamine-induced hyperlocomotion at 30 mg/kg, ip. It is filed as functional, organism-based. An outline of the steps:
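Rats given 30 mg/kg IP in 10% Tween 80/H2O, challenged with amphetamine 0.75 mg/kg s.c.; locomotor activity measured.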

Series [4] addresses Neuropeptide Y receptor type 1 (Homo sapiens) (UniProt P25929). The series is described as follows: Displacement of [125I] Peptide YY from Y1 receptor in human SK-N-MC cell membrane at 10 uM after 60 mins by scintillation counting method relative to control. The format is cell membranes. An outline of the steps: (§1)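 Single-concentration screen at 10 μM in an outsourced profiling panel of 68 GPCRs, ion channels and transporters. Activity read out as percent inhibition of specific radioligand binding.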

The nature of series [5]: Brain to plasma partition coefficient, Kp of the compound in C57BL/6 mouse at 10 mg/kg, ip measured after 60 mins by LC-MS/MS analysis. The format is ADME, organism-based. The settings on record: brain and plasma. An outline of the steps: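 Mice given 10 mg/kg IP; time course out to 6 h with nonserial sampling of plasma and brain at each time point; Kp from brain/plasma levels.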

For series [6], the species on record is Mus musculus. The series is described as follows: Displacement of [3H] PDBu from phorbol ester receptor in ICR mouse brain membranes at 10 uM after 60 mins by scintillation counting method relative to control. The following applies: Membrane. It is filed as cell membranes. In outline: as §1
Series [7] deals with Cysteinyl leukotriene receptor 1 (Homo sapiens) (UniProt Q9Y271). Nature of the series: Displacement of [3H] LTD4 from recombinant human CysLT1 receptor expressed in CHOK1 cell membranes at 10 uM after 30 mins by scintillation counting method relative to control. An outline of the steps:
as §1

Series [8] addresses L-type calcium channel, benzothiazepine site (Rattus norvegicus, UniProt P22002+P27732+Q02485). Nature of the series: Inhibition of rat L-type calcium channel benzothiazepine site at 10 uM relative to control. It is filed as protein assay.
The target of series [9] is Metabotropic glutamate receptor 5 (Rattus norvegicus, UniProt P31424). Nature of the series: Positive allosteric modulation of rat mGlu5 receptor expressed in HEK cells assessed as increase in glutamate-induced calcium flux incubated for 142 secs followed by glutamate addition measured after 120 secs by Fluo4-AM dye based fluorescence assay. The format is functional, cell-based.

The target of series [10] is Alpha-2A adrenergic receptor (Homo sapiens) (UniProt P08913). Nature of the series: Displacement of [3H]rauwolscine from full length human recombinant alpha2a receptor expressed in CHOK1 cells at 10 uM after 60 mins by scintillation counting method relative to control. It is filed as cell-based. In outline:
(§2)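 Single-concentration screen at 10 μM within a commercial lead-profiling panel of 68 GPCRs, ion channels and transporters. Activity read as percent inhibition of specific radioligand binding to each target.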

For series [11], the species on record is Rattus norvegicus. Nature of the series: Displacement of [125I] triiodothyronine from thyroid hormone receptor in Sprague-Dawley rat liver membranes at 10 uM after 18 hrs by scintillation counting method relative to control. The following applies: Membrane. The format is cell membranes. An outline of the steps:
as §1

Series [12] addresses D(2) dopamine receptor (Homo sapiens) (UniProt P14416). The series is described as follows: Displacement of [3H] spiperone from recombinant human D2S receptor expressed in CHO cell membranes at 10 uM after 120 mins by scintillation counting method relative to control. An outline of the steps: as §2
For series [13], the target named is Metabotropic glutamate receptor 6 (Homo sapiens, UniProt O15303). Nature of the series: Positive allosteric modulation of human mGlu6 receptor expressed in HEK cells assessed as increase in glutamate-induced calcium flux incubated for 142 secs followed by glutamate addition measured after 120 secs by Fluo4-AM dye based fluorescence assay. The format is functional, cell-based.
Sequence of Metabotropic glutamate receptor 6 (O15303 whole entry): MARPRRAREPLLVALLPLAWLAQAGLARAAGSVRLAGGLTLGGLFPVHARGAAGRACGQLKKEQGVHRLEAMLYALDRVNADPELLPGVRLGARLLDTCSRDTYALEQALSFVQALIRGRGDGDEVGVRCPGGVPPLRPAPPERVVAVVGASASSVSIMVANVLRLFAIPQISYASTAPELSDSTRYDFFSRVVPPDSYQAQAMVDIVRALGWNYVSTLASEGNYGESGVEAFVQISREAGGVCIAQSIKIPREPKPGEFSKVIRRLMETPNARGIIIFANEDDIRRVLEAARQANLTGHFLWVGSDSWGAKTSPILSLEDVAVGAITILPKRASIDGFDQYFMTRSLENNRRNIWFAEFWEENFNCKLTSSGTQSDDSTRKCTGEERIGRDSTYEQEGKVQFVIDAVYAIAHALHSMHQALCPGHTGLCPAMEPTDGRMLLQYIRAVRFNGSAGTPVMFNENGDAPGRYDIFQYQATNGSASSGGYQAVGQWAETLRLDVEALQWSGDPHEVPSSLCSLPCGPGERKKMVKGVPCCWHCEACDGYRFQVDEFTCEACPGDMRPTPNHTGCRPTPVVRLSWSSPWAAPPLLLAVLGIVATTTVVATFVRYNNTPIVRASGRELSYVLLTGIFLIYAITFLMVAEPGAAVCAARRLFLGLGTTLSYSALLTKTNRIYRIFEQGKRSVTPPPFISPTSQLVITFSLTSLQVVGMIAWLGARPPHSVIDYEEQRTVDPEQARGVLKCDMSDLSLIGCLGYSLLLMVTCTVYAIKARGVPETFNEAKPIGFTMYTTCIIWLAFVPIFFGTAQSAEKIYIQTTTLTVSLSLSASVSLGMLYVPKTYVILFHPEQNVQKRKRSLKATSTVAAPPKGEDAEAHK

Series [14] concerns the target Adenosine receptor A1 (Homo sapiens) (UniProt P30542). The series is described as follows: Displacement of [3H] DPCPX from full length human recombinant A1 receptor expressed in CHOK1 cell membranes at 10 uM after 90 mins by scintillation counting method relative to control. An outline of the steps:
as §1

Series [15] deals with D(3) dopamine receptor (Homo sapiens) (UniProt P35462). The series is described as follows: Displacement of [3H] spiperone from recombinant human D3 receptor expressed in CHO cell membranes at 10 uM after 120 mins by scintillation counting method relative to control. An outline of the steps: as §2
Sequence of D(3) dopamine receptor (Homo sapiens) (P35462 whole entry): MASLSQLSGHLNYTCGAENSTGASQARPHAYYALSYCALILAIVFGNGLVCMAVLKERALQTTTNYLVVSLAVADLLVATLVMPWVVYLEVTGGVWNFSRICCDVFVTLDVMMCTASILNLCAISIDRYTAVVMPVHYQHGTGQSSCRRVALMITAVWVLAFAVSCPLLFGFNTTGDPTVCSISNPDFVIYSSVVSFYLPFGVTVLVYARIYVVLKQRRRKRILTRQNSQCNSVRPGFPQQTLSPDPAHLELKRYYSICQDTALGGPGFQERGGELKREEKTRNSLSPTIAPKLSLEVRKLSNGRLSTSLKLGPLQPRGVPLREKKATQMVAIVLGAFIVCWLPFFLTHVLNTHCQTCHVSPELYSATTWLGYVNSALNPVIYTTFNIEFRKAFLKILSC
The target of series [16] is Beta-2 adrenergic receptor (Homo sapiens) (UniProt P07550). Nature of the series: Displacement of [3H] CGP-12177 from recombinant human beta2 receptor expressed in CHO cell membranes co-expressing human NBR1 at 10 uM after 60 mins by scintillation counting method relative to control. An outline of the steps:
as §1

Series [17] addresses Alpha-1A adrenergic receptor (Rattus norvegicus) (UniProt P43140). Nature of the series: Displacement of [3H] prazosin from Wistar rat alpha1a receptor at 10 uM measured after 60 mins by scintillation counting method relative to control. In outline:
as §1

The species named for series [18] is Homo sapiens. Nature of the series: Displacement of [3H] spiperone from recombinant human D4.2 receptor expressed in CHOK1 cell membranes at 10 uM after 120 mins by scintillation counting method relative to control. In outline:
as §2

Series [19] deals with B1 bradykinin receptor (Homo sapiens) (UniProt P46663). Nature of the series: Displacement of [3H]kallidin (des-Arg10, Leu9) from recombinant human bradykinin B1 receptor expressed in CHOK1 cell membranes at 10 uM measured after 60 mins by scintillation counting method relative to control. In outline:
as §2

For series [20], the target named is 5-hydroxytryptamine receptor 2B (Homo sapiens) (UniProt P41595). Nature of the series: Displacement of [3H] LSD from full length human recombinant 5-HT2B receptor expressed in CHOK1 cell membranes at 10 uM after 60 mins by scintillation counting method relative to control. In outline: as §1
Series [21] concerns the target 5-hydroxytryptamine receptor 1A (Homo sapiens) (UniProt P08908). The series is described as follows: Displacement of [3H] 8-OH-DPAT from full length human recombinant 5-HT1A receptor expressed in CHOK1 cell membranes at 10 uM after 60 mins by scintillation counting method relative to control. An outline of the steps:
as §1

The target in series [22] is T1, Cytochrome P450 1A2 (Homo sapiens, UniProt P05177).
T1 sequence (P05177 whole entry): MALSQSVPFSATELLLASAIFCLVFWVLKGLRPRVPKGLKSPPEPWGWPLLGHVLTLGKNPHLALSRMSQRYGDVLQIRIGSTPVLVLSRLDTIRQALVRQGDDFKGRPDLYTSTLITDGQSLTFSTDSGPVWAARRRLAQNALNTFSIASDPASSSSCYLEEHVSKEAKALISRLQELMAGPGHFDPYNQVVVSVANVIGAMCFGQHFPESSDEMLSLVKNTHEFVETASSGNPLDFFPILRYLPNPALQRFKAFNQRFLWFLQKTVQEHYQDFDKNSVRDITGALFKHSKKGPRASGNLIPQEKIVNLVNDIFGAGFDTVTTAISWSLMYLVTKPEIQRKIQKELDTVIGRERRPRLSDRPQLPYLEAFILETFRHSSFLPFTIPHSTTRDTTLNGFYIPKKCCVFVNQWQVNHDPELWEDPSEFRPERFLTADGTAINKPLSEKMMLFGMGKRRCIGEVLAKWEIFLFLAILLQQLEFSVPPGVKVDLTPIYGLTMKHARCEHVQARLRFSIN
The series is described as follows: Inhibition of CYP1A2 in human liver microsomes using phenacetin as substrate preincubated for 15 mins followed by NADPH addition measured after 8 mins by LC-MS/MS analysis. It is filed as ADME.

Active and inactive are the calls of the source. The rule behind the calls is not given here.

Sequence of Alpha-1A adrenergic receptor (Rattus norvegicus) (P43140 whole entry): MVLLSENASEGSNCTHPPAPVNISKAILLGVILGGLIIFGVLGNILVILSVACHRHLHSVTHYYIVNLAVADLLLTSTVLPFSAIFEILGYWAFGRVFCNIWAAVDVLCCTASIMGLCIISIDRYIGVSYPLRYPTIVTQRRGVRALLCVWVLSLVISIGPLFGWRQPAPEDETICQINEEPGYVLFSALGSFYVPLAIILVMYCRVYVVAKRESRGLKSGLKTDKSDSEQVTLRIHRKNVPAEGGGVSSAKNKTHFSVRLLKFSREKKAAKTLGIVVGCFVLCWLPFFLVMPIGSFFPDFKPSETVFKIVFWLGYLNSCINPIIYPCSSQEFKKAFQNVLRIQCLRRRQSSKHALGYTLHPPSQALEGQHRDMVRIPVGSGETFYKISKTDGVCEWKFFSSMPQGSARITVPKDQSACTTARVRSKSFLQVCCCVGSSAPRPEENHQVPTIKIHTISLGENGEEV
Sequence of D(2) dopamine receptor (Homo sapiens) (P14416 whole entry): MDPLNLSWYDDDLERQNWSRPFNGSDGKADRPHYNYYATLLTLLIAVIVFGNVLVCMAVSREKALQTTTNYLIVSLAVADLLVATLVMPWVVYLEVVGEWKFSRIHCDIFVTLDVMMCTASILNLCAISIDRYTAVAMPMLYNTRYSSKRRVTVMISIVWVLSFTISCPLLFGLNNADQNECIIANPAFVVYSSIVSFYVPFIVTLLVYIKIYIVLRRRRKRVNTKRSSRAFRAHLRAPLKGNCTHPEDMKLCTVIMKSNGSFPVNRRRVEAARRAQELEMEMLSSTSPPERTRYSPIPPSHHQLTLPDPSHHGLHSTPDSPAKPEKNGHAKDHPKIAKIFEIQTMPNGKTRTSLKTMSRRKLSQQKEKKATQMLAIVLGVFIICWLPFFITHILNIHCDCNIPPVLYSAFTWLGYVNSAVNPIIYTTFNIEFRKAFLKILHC
Sequence of Beta-2 adrenergic receptor (Homo sapiens) (P07550 whole entry, looked up): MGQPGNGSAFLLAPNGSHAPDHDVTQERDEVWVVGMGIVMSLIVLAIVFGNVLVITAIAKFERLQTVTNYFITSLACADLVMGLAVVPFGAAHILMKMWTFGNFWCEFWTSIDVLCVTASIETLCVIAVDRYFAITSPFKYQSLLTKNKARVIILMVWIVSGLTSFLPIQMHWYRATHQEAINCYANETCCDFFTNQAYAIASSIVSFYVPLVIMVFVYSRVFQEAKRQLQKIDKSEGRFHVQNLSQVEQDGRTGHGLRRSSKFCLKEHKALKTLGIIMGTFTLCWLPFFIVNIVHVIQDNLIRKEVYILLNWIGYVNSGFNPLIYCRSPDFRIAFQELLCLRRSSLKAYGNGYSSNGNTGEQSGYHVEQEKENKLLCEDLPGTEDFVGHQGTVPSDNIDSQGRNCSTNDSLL
Sequence of Cysteinyl leukotriene receptor 1 (Homo sapiens) (Q9Y271 whole entry): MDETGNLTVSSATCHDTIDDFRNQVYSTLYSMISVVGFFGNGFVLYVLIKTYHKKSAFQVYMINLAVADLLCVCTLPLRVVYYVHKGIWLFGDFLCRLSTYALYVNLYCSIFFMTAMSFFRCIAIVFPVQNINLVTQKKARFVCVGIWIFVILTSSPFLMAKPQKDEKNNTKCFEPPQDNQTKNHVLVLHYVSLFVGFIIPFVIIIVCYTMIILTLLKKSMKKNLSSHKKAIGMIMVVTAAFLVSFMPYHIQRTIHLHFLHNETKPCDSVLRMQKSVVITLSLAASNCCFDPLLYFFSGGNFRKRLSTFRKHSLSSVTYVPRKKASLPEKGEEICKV
Sequence of 5-hydroxytryptamine receptor 1A (Homo sapiens) (P08908 whole entry): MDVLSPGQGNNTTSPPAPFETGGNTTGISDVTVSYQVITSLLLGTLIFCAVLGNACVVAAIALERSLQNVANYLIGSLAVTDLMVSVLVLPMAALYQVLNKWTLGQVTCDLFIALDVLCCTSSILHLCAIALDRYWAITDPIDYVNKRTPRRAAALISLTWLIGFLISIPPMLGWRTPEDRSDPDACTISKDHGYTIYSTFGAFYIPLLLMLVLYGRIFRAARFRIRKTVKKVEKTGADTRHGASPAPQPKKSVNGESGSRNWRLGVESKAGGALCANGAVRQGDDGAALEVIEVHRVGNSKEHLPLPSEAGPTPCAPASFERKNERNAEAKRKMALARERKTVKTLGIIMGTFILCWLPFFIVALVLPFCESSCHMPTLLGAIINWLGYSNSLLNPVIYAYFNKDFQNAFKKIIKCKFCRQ
Sequence of Alpha-2A adrenergic receptor (Homo sapiens) (P08913 whole entry): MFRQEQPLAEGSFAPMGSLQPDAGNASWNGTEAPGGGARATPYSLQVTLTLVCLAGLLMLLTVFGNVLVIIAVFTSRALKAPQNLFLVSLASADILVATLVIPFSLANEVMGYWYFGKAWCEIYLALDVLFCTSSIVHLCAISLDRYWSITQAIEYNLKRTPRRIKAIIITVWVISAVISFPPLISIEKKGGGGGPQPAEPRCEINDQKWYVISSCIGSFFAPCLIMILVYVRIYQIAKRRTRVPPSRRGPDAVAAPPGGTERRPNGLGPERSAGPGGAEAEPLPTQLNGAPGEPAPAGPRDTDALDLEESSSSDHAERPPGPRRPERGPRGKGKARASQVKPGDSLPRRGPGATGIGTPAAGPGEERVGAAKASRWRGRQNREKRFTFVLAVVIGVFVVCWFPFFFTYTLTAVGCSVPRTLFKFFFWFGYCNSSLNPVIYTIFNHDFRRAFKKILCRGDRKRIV

Regarding `COc1ccc(-c2c(C)nn3c(C(F)(F)F)cc(C)nc23)c(F)c1F`, the Kp at […] in series [1] was 4.3. The 50% inhibitory concentration (IC50) is above 10 µM in [2] and 3.08 µM in series [22]. The inhibition result in series [3] was “inactive”. The inhibition in series [4], in series [6], in series [7], in [10], in [11] and in series [12] was below 50% throughout. Also, the inhibition in [14], in series [15], in [16], in series [17], in [18] and in series [19] was below 50% each time. Further, the inhibition in series [20] and in [21] was below 50% throughout. The compound also returned a concentration ratio (Kp) at 1 h in series [5] of 2.1. Moreover, the inhibition at 10 µM in series [8] is below 50%. Moreover, the EC50 in series [9] and in series [13] was above 10 µM throughout.
